From PubChem BioAssay
This is a sample that favours compounds with a hit; in the whole collection about 1.9% have one here.
CHRM4 antagonist: antagonists of human muscarinic M4 receptor (CHRM4); actives 0.73% (n = 360,000); CHO-hM4 cells, ACh EC80, Fluo-8 calcium fluorescence; P08173; inhibition, % at 3 µM;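 active means inhibition above its plate's cutoff, the mean inhibition of sample wells plus 3 SD, cut at about 27% in these data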;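 further: 0% = acetylcholine EC80 with DMSO and 100% = DMSO without agonist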
CHRM5 PAM: potentiates acetylcholine response at human M5 receptor. P08912. CHO-K1 hM5, Fluo-8 calcium, ACh EC20 PAM; 0% = ACh EC20, 100% = ACh EC100. activation, % at 3 µM. actives 0.3% (n = 360,000). AID 624038;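 active means activation above the run cutoff, the mean activation of all test compounds plus 3 SD, cut at about 18% in these data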
Target sequence (P08912 whole entry, looked up): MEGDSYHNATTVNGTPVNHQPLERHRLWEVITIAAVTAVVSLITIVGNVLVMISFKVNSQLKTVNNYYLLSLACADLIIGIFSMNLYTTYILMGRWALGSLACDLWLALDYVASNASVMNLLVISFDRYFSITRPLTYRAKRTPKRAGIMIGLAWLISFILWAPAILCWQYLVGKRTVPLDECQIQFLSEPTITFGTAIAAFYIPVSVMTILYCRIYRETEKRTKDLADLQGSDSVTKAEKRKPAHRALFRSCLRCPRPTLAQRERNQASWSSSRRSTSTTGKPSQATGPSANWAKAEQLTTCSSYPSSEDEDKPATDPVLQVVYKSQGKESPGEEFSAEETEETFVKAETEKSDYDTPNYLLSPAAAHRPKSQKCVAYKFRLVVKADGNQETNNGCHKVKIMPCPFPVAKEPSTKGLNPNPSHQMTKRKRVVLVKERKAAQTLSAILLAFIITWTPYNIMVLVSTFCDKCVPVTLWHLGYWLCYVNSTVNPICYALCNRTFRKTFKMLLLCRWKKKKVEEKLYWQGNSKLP
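Probe or stimulus: acetylcholine, EC20 level; Assay system: human M5 receptor in CHO-K1 cells; Schedule: compound preincubation 140 s before EC20 acetylcholine addition; Technique: intracellular calcium via Fluo-8 fluorescence; Dosing: single-point, 3 µM nominal; Read-out basis: percent activation from peak-over-basal fluorescence ratio, scaled EC20-to-EC100 acetylcholine; Repeats: one well per compound, no replicates.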
M5 ag: CHRM5 agonism in calcium assay | P08912 | CHO-K1 hM5 cells, Fluo-8 calcium fluorescence; 0% DMSO wells, 100% maximal acetylcholine response | activation, % at 3 µM | actives 0.19% (n = 360,000) | AID 624037;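 active means activation above the run's mean over test compounds plus 3 SD, cut at about 23% in these data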;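 further: signal is peak over basal fluorescence ratio across the kinetic read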
CHRM5 antagonist: blocks acetylcholine activation of human M5 receptor; CHO-hM5 cells, Fluo-8 calcium fluorescence, ACh EC80; AID 624040; inhibition, % at 3 µM; actives 0.59% (n = 360,000);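 active means inhibition above a per-plate cutoff, the mean of that plate's test compounds plus 3 SD, cut at about 27% in these data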;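 further: 0% = acetylcholine EC80 with DMSO and 100% = DMSO without agonist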
CHRM4 agonist: CHRM4 agonism in calcium assay | actives 0.14% (n = 360,000) | activation, % at 3 µM | CHO-K1 hM4/Gqi5, Fluo-8 calcium fluorescence; vehicle 0%, full acetylcholine response 100% | P08173;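 active means activation above the run mean over all test wells plus 3 SD, cut at about 32% in these data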;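 further: peak over basal fluorescence ratio per well then scaled between controls; 0% = DMSO wells and 100% = acetylcholine at EC100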
M4 PAM: CHRM4 positive allosteric modulation | CHO-K1 hM4/Gqi5, Fluo-8 calcium fluorescence, ACh EC20; 0% = ACh EC20, 100% = maximal ACh | actives 0.4% (n = 360,000) | P08173 | activation, % at 3 µM;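 active means activation above its plate's cutoff, the mean activation of sample wells plus 3 SD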
Numbers without * were called inactive.

SMILES | CHRM4 antagonist | CHRM5 PAM | M5 ag | CHRM5 antagonist | CHRM4 agonist | M4 PAM
C[C@@H]1CCCCO[C@@H](CN(C)Cc2ccc3c(c2)OCO3)[C@@H](C)CN([C@H](C)CO)C(=O)c2cc(N(C)C)ccc2O1 | -19 | 4 | -2 | -11 | -1 | 2
CCSc1nnc(NC(=O)NC(C)(C(F)(F)F)C(F)(F)F)s1 | 5 | -11 | 2 | 14 | 10 | -6
CCOc1ccc(N/C(N)=N/c2nc(C)cc(C)n2)cc1 | 50* | -17 | 16 | 39* | 50* | -19
CCCCCNCc1ccc(Cl)cc1 | -8 | -1 | -5 | 19 | 1 | 9
Cc1cc(-c2ccc(Cl)cc2)n2nc(N)nc2n1 | -1 | 0 | -2 | -11 | 0 | 28*
CCc1ccc(S(=O)(=O)NC2CC(C)(C)NC(C)(C)C2)cc1 | -5 | -4 | 0 | -1 | 1 | 1
O=c1[nH]c(C2CCCN(S(=O)(=O)c3ccccc3Cl)C2)nc2c1nnn2Cc1ccc2c(c1)OCCO2 (stereo not drawn) | -9 | -3 | -6 | -6 | 3 | -8
Cc1cc(C)cc(N(CCC#N)C(=O)CSC2=Nc3ccccc3C3CC=NN23)c1 (stereo not drawn) | 5 | 13 | 24* | -3 | 9 | -5
CCCc1cc(C(=O)OC)c2ccccc2n1 | 8 | 5 | -1 | -3 | 0 | -8
CC(C)NC(=O)NC(=O)COC(=O)C1CCCN1C(=O)c1cccs1 (stereo not drawn) | 4 | -3 | 0 | 7 | 1 | 1
FC(F)(F)Oc1ccccc1C(c1nnnn1C1CCCC1)N1CCN(C/C=C/c2ccccc2)CC1 (stereo not drawn) | 23 | -22 | -8 | 64* | -1 | -15
CCCCCCN1C2=NCCN2c2ccccc21 | 29* | 1 | -5 | 0 | 3 | -22
COC(=O)c1sccc1NC(=O)Nc1ccc(Cl)c(Cl)c1 | 28* | -12 | -1 | 17 | 4 | -19
Nc1ccc2c3c(cccc13)C(=O)N(c1ccccc1)C2=O | 31* | -20 | 45* | 23 | 70* | -28
COC(=O)C1(C)CCCC2(C)C3CCC(C(C)C)C(CO)C3C(CO)CC12 (stereo not drawn) | 29* | -23 | 7 | 24 | 22 | -12
COC(=O)C1=C(C)NC2=C(C(=O)C(C(=O)OC)C(c3ccc(OC)cc3)C2)C1c1ccccn1 (stereo not drawn) | -19 | 37* | -2 | 3 | 5 | -2
C=CCN1C(=O)C2(OCCCO2)c2cc(C)ccc21 | 0 | 20* | 2 | -3 | 1 | -2
O=C(c1ccccc1)N1CCN2C(=O)c3ccccc3C12c1ccc(Cl)cc1 (stereo not drawn) | -5 | -14 | -11 | 6 | 1 | -2
Cc1cccnc1CCNC(=O)CC1C(=O)NCCN1CC1CCCCC1 (stereo not drawn) | -11 | 13 | 0 | -2 | 2 | 13
Cc1ccc(CN2CCC(Oc3cccc(C(=O)N(C)CCN(C)C)c3)CC2)cc1C | 7 | -12 | -21 | 13 | 1 | -14
Cc1ccc(Oc2ncccc2/C=N/OCc2ccc(Cl)cc2Cl)cc1 | -4 | 2 | -1 | -6 | 0 | 4
CC(=O)c1ccccc1NC(=O)CSc1n[nH]c(=O)n1C1CC1 | -5 | -6 | 1 | 16 | 4 | 2
Cc1cc(C)cc(N(CCC(=O)Nc2nnc(C3CC3)s2)S(=O)(=O)c2ccc(Cl)cc2)c1 | 1 | 2 | 1 | 4 | 0 | 21*
COc1ccc2c(c1)-c1ccccc1S(=O)(=O)N2C(C)=O | -14 | -1 | -2 | -1 | 2 | 11
CCCOC(=O)c1ccc(NC(=O)CSC2=Nc3ccccc3C3CC=NN23)cc1 (stereo not drawn) | 14 | 6 | 1 | 2 | 1 | 38*
SMILES | CHRM4 antagonist | CHRM5 PAM | M5 ag | CHRM5 antagonist | CHRM4 agonist | M4 PAM
CCOc1cc(CNCCc2ccc(S(N)(=O)=O)cc2)ccc1OCc1ccccc1 | 19 | -16 | -4 | 13 | 20 | -20
COc1ccc(OC)c(S(=O)(=O)N(C)CC(=O)Nc2cc(Cl)ccc2OC)c1 | -8 | -8 | -2 | 9 | 4 | 4
CC(=O)OCCCN(C)CC/C=C1/c2ccccc2CSc2ccccc21 | 36* | -35 | -20 | 19 | 3 | -53
CCCn1c(SCC(=O)Nc2ccc3c(c2)OCCO3)n[nH]c1=O | 9 | -1 | -5 | 2 | 0 | -5
CCOC(=O)N1CCC2(CC1)CC(=O)c1c(ccc3oc(C(=O)O)c(C)c13)O2 | -11 | -3 | 3 | -3 | -1 | -2
CCCCN1CNC(=S)N(CCc2ccc(OCC)c(OCC)c2)C1 | -13 | 6 | -2 | -3 | -1 | 3
CC1(C(=O)Nc2cccc3ccccc23)CC1(Br)Br (stereo not drawn) | 16 | -29 | -10 | 31* | 10 | -45
COc1ccc2[nH]cc(/C=N/NS(=O)(=O)c3ccc(C)cc3)c2c1 | 28* | -3 | 1 | 3 | 7 | 7
COc1ccc(C(=O)COC(=O)C(CCSC)NS(=O)(=O)c2ccc(Cl)cc2)cc1 (stereo not drawn) | 27* | -15 | 1 | 12 | 19 | -23
CCN(C(=O)C1=COCCO1)c1nc2c(C)cccc2s1 | 1 | -5 | 0 | 7 | 0 | -3
COc1ccc(S(=O)(=O)N(CC(=O)NCCC(C)C)c2ccccc2)cc1OC | -18 | 12 | -3 | -8 | 3 | 25*
CCN(CC)S(=O)(=O)c1ccc(C(=O)NCc2ccc3c(c2)cc(C)n3C)cc1 | 55* | -2 | 2 | -2 | 1 | -17
Cc1cc(C)n2nc(C(=O)N/N=C/c3cccc(Cl)c3)nc2n1 | 1 | -3 | 0 | 2 | 1 | 32*
O=C(COC(=O)c1cc([N+](=O)[O-])ccc1NCCO)Nc1ccc2c(c1)OCO2 | -3 | -8 | 0 | 16 | 4 | -5
COc1ccc2c(/C=N/NS(=O)(=O)c3ccc(C)cc3)c[nH]c2c1 | 5 | 7 | 1 | -8 | 1 | 2
COc1ccccc1CNc1nc(NCc2ccc3occc3c2)c2sccc2n1 | 22 | -18 | 2 | 43* | 12 | -9
